The record followed here is article PMC6904838 (International Journal for Parasitology: Drugs and Drug …, 2019).

In data set [1] the test system is L. infantum promastigotes. Description: In vitro assay on iRFP-L. infantum promastigotes. The class given is cell-based, Leishmania infantum. In short, it runs like this: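 iRFP-expressing L. infantum BCN150 promastigotes at 1 × 10^6 cells/mL in supplemented M199 (25 mM HEPES pH 6.9, 10% FBS). DMSO stocks were diluted in M199 to 0.01–200 μM final, with 72 h exposure at 26 °C. Viability was read as 713 nm infrared fluorescence, in triplicate. EC50 came from nonlinear fits. SIp = HepG2 72 h Alamar Blue CC50 / promastigote EC50.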

The test system of data set [2] is L. infantum amastigotes. In kind it is cell-based, Leishmania infantum. In short, it runs like this:
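Female BALB/c mice were infected intraperitoneally with 10^8 iRFP-expressing metacyclic promastigotes. After five weeks, spleen cells were collagenase-dispersed into RPMI with 10% FBS and exposed to test compound (0.01–200 μM) at 37 °C, 5% CO2. After 72 h, amastigote viability was read by infrared fluorescence at 713 nm, and EC50 came from a nonlinear fit. HepG2 CC50 (Alamar Blue, 72 h, 0.01–200 μM) was divided by this EC50.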

Data set [3] can be described thus: HepG2 cytotoxicity. To be noted: human, HepG2 cells (ATCC HB-8065). In kind it is cell-based. The procedure, abridged: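 HepG2 human hepatocarcinoma cells in Glutamax DMEM with 10% FBS and penicillin/streptomycin, seeded and held at 37 °C under 5% CO2. Serial dilutions of test compound (0.01–200 μM) added, viability read after 72 h by Alamar Blue per manufacturer's protocol. CC50 derived by non-linear fitting of viability versus concentration.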

By CC50 is commonly meant the concentration at which the toxic effect on the cells reaches its halfway point. Read a high CC50 as better tolerance by the cells. In the case of `CCCCCCCCCCCCCCCCOP(=O)([O-])OCC[N+](C)(C)C` [MTF, Miltefosine], the “SIp: Selectivity Index for promastigotes (CC50 HepG2/EC50 promastigotes)” value in data set [1] amounted to 8.5. Besides, in data set [2], the “SIa: Selectivity Index for amastigotes (CC50 HepG2/EC50 amastigotes)” value is on record as 21. Moreover, it took 50.4 ± 4.3 µM to reach half-maximal cytotoxicity in data set [3] (CC50 at 72 h).
